Measurements: article PMC3755765 (ChemMedChem, 2013)
Converted amounts (≈) assume the structure as drawn. “And” between values parts separate entries of the source, which are not always exact repeats. Equal values may be shown once. “Also recorded” adds a separate entry of the source. Read-outs that look alike come from different tables or passages of the source.

Legend:
TgENR = biological target: T1, TgENR (Toxoplasma gondii, UniProt Q6UCJ9); experiment: TgENR enzyme assay; format: biochemical; settings: for inhibition at 1 µM: read-out: Cpd. conc. [1 μM]/% Inh.: percentage of inhibition of TgENR; for Activity in the enzyme-based assay: purified TgENR
T1 sequence (Q6UCJ9 28-417): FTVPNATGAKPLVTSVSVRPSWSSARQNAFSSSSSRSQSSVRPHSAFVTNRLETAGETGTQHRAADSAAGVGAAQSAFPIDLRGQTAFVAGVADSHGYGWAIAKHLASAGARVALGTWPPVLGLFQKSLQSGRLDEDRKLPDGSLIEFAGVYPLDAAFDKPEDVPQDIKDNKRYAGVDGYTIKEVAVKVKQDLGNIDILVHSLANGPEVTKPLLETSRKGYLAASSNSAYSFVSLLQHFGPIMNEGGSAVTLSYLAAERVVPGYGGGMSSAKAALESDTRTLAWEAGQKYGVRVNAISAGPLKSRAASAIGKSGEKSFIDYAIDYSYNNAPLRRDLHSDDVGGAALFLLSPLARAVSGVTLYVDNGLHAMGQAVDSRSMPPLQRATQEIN

T. gondii tachyzoites = experiment: Parasite tissue culture assay: inhibition of T. gondii tachyzoites in HFF; format: cell-based, Toxoplasma gondii; settings: for MIC50 / IC50: Toxoplasma gondii; for Activity in the parasite-based assay: T. gondii tachyzoites
T. gondii = T. gondii mouse infection model; format: in vivo; settings: mice; for Effect on parasite burden compared to triclosan (Xenogen camera images): 10mg/ml; for Effect on parasite growth in vivo: 50mg/kg (results not shown)
Toxicity in mice = format: in vivo
[1] = test system: Human Foreskin Fibroblasts (HFF); experiment: Toxicity for host cells; settings: for Parasite tissue culture assay HFF (HFF toxicity): human foreskin fibroblasts, highest concentration tested 10 μM
[2] = Intrinsic clearance in human liver microsomes; format: in vitro ADME
[3] = Intrinsic clearance in human cryopreserved hepatocytes; format: in vitro ADME; settings: human
[4] = test system: human cryopreserved hepatocytes; experiment: as above; format: in vitro ADME
[5] = Experimental Caco-2 permeability; settings: human, Caco-2
[6] = test system: P. falciparum strain D6 (CDC/Sierra Leone); experiment: Malaria SYBR Green I-based fluorescence assay, strain D6; format: cell-based; settings: Plasmodium falciparum, D6, 72 h, read-out: SYBR Green D6 IC50
Outline: (§1)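 Late-ring or early-trophozoite parasites at 0.3% starting parasitemia and 2% hematocrit were added to plates predosed with quadruplicate 12-point two-fold dilutions in DMSO (final […]), with mefloquine as reference. Plates were incubated 72 h at 37°C under 5% CO2/5% O2/90% N2, lysed with Tris/EDTA/Triton X/saponin buffer with SYBR Green I (final 10x), kept dark 24 h at RT, and read as RFU. A chloroquine batch control at 2000 ng/ml validated each run.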

[7] = test system: P. falciparum strain TM91C235 (WRAIR, Thailand, chloroquine resistant); experiment: Malaria SYBR Green I-based fluorescence assay, strain TM91C235; format: cell-based; settings: Plasmodium falciparum, 72 h, read-out: SYBR Green C235 IC50
Outline: as §1

Caco-2 = experiment: Experimental Caco-2 permeability; settings: experimental, Contract Research Organization
in vitro = settings: human, Caco-2
[8] = 72 h, read-out: Parasite tissue culture assay MIC50
[9] = 75 mg/kg, day 5 after infection, 75 mg/kg

Row | Structure (SMILES) | inhibition at 1 µM (TgENR) [%] | MIC50 (T. gondii tachyzoites; [8]) [µM] | Effect on parasite burden in vivo (T. gondii; 10 mg/kg) | Parasite tissue culture assay HFF (HFF toxicity) [1] [µM] | Activity in the enzyme-based assay (TgENR) | Activity in the parasite-based assay (T. gondii tachyzoites) | IC50 [6] | IC50 [7] | further results
1 | Oc1cc(Cl)ccc1Oc1ccc(Cn2ccnn2)cc1Cl [Compound 16c, 5-Chloro-2-[2-chloro-4-[(1H-1,2,3-triazol-1-yl)methyl]phenoxy]phenol] | 91 | 0.25 (≈ 0.084 µg/mL) | neither of those analogs reduced the parasite burden; also recorded: no effect | >10 | – | – | – | – | IC50 (T. gondii tachyzoites; read-out: IC50 (MIC50) against Toxoplasma gondii tachyzoites): 250 nM; Effect on parasite burden compared to triclosan (Xenogen camera images) (T. gondii): reduced effect; Effect on parasite growth in vivo (T. gondii): not evident; Effect on parasite burden in vivo (T. gondii; [9]): protected the mice by decreasing parasite burden; also recorded: effective in reducing parasite burden; Toxicity in mice relative to triclosan (fold less toxic) (Toxicity in mice): 10 fold; Toxicity to the host cells [1]: without apparent toxicity to the host cells; half-life [2]: > 60 min; half-life [3]: 29 min; Compound left unmetabolized ([4]; after 60 min): 20%; Compound remained intact ([4]; after 120 min): 5%; Papp [5]: 26.3 ×10⁻⁶ cm/s
2 | Cc1cc(CC(=O)NCc2ccc(Oc3ccc(Cl)cc3O)c(Cl)c2)on1 [Compound 37c, N-[3-Chloro-4-(4-chloro-2-hydroxyphenoxy)benzyl]-2-(3-methyl-1,2-oxazol-5-yl)acetamide] | 96 | > 10 | neither of those analogs reduced the parasite burden; also recorded: no effect | – | – | – | – | – | Effect on parasite burden compared to triclosan (Xenogen camera images) (T. gondii): reduced effect; Effect on parasite growth in vivo (T. gondii): not evident; Effect on parasite burden in vivo (T. gondii; [9]): protected the mice by decreasing parasite burden; also recorded: effective in reducing parasite burden; Toxicity in mice relative to triclosan (fold less toxic) (Toxicity in mice): 10 fold
3 | Oc1cc(CNC2CCCCC2)ccc1Oc1ccc(Cl)cc1Cl [Compound 39b, 5-[(Cyclohexylamino)methyl]-2-(2,4-dichlorophenoxy)phenol] | 34 | 4 (≈ 1.47 µg/mL) | – | >10 | completely inactive | activity comparable to or better than that of triclosan | 30 nM and 0.0119 µg/mL | 80 nM and 0.0276 µg/mL | –
4 | CCC(=O)c1ccc(Oc2ccc(Cl)cc2Cl)c(O)c1 [Compound 43a, 1-[4-(2,4-Dichlorophenoxy)-3-hydroxyphenyl]propan-1-one] | 85 | – | – | >10 | only weak activity; also recorded: only weak inhibition | ineffective | 2.75 µM and 0.857 µg/mL | > 2 µg/mL | IC50 (T. gondii tachyzoites; [8]): > 10000 nM
5 | O=C(c1ccccc1)c1ccc(Oc2ccc(Cl)cc2Cl)c(O)c1 [Compound 43b, [4-(2,4-Dichlorophenoxy)-3-hydroxyphenyl](phenyl)methanone] | 78 | > 10 | – | >10 | only weak activity; also recorded: only weak inhibition | ineffective | > 2 µg/mL | > 2 µg/mL | IC50 (TgENR): 750 nM
6 | Oc1cc(Cl)ccc1Oc1ccc(Cl)cc1Cl [Triclosan, triclosan, reference compound] | 97 | 3 (≈ 0.869 µg/mL) | effective; also recorded: demonstrated efficacy | > 10 | – | – | – | – | IC50 (T. gondii tachyzoites; [8]): 250 nM
7 | COc1cc2c(c(OC)c1OC)-c1ccc(OC)c(=O)cc1[C@@H](NC(C)=O)CC2 [colchicines, reference compound] | – | – | – | – | – | – | – | – | Caco-2 permeability (Caco-2): 0.1 ×10⁻⁶ cm/s
8 | CC(C)NCC(O)COc1cccc2ccccc12 (stereo not drawn) [propranolol] | – | – | – | – | – | – | – | – | Papp (in vitro): 51.1 ×10⁻⁶ cm/s
